Results taken from ChEMBL document CHEMBL1781906, “New quinolin-4-yl-1,2,3-triazoles carrying amides, sulphonamides and amidopiperazines as potential antitubercular agents” (2011).
In brackets after ≈: the same amount, converted by molar mass.

How the values were obtained:
Assay type in all cases: functional
[1] = test system: Pseudomonas aeruginosa; assay: Antibacterial activity against Pseudomonas aeruginosa ATCC 27853 after 18 to 24 hrs by […]
[2] = test system: Mycobacterium tuberculosis; assay: Antimycobacterial activity against Mycobacterium tuberculosis H37Rv ATCC 27294 after 7 days by resazurin method; conditions: H37Rv ATCC 27294, 168 h
Method in brief: (§1)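 H37Rv was grown in Middlebrook 7H9 broth with 10% OADC, diluted to McFarland 2 in the same medium, and added to fresh medium in 96-well plates with compound. Compounds were tested at 1, 10 and 100. The dye turned pink in controls after […] at 37 °C.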

[3] = test system: Escherichia coli; assay: Antibacterial activity against Escherichia coli ATCC 25922 after 18 to 24 hrs by […]
[4] = test system: Mycolicibacterium smegmatis; assay: Antimycobacterial activity against Mycobacterium smegmatis ATCC 19420 after 7 days by resazurin method; conditions: ATCC 19420, 168 h
Method in brief: (§2)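 MIC was determined by resazurin microplate assay. Resazurin turns from blue to pink when reduced by viable cells, and wells with no colour change were scored as inhibited. Isoniazid and rifampicin were reference drugs.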

[5] = test system: Mycolicibacterium fortuitum; assay: Antimycobacterial activity against Mycobacterium fortuitum ATCC 19542 after 7 days by resazurin method; conditions: ATCC 19542, 168 h; method in brief: as §2
[6] = test system: Streptococcus pyogenes; assay: Antibacterial activity against Streptococcus pyogenes after 18 to 24 hrs by serial plate dilution method
[7] = test system: Staphylococcus aureus; assay: Antibacterial activity against Staphylococcus aureus ATCC 25923 after 18 to 24 hrs by serial plate dilution method
[8] = test system: Klebsiella pneumoniae; assay: Antibacterial activity against Klebsiella pneumoniae after 18 to 24 hrs by […]
[9] = test system: Mycobacterium tuberculosis; assay: Antimycobacterial activity against Mycobacterium tuberculosis H37Rv ATCC 27294 assessed as inhibition of bacterial growth at 1 to 100 ug/ml after 7 days by resazurin method; method in brief: as §1

SMILES | MIC [1] | MIC [2] | MIC [3] | MIC [4] | MIC [5] | MIC [6] | MIC [7] | MIC [8] | inhibition (INH) [9]
COc1ccc2nc(C)cc(-n3cc(CN4CCN(C(=O)c5ccccc5Cl)CC4)nn3)c2c1 | 3.12 µg/mL (≈ 6.54 µM) | 10 µg/mL (≈ 21 µM) | 6.25 µg/mL (≈ 13.1 µM) | 100 µg/mL (≈ 210 µM) | 100 µg/mL (≈ 210 µM) | 3.12 µg/mL (≈ 6.54 µM) | 3.12 µg/mL (≈ 6.54 µM) | 3.12 µg/mL (≈ 6.54 µM) | –
COc1ccc2nc(C)cc(-n3cc(CN4CCN(C(=O)c5ccccc5)CC4)nn3)c2c1 | 0.4 µg/mL (≈ 0.904 µM) | 10 µg/mL (≈ 22.6 µM) | 0.4 µg/mL (≈ 0.904 µM) | 100 µg/mL (≈ 226 µM) | 100 µg/mL (≈ 226 µM) | 0.8 µg/mL (≈ 1.81 µM) | 0.8 µg/mL (≈ 1.81 µM) | 0.4 µg/mL (≈ 0.904 µM) | 85%
COc1ccc2nc(C)cc(-n3cc(CNS(=O)(=O)c4ccccc4C(F)(F)F)nn3)c2c1 | 0.4 µg/mL (≈ 0.838 µM) | 1 µg/mL (≈ 2.09 µM) | 0.2 µg/mL (≈ 0.419 µM) | 100 µg/mL (≈ 209 µM) | 10 µg/mL (≈ 20.9 µM) | 0.4 µg/mL (≈ 0.838 µM) | 0.8 µg/mL (≈ 1.68 µM) | 0.4 µg/mL (≈ 0.838 µM) | 90%
COc1ccc2nc(C)cc(-n3cc(CN4CCN(C(=O)c5ccc(F)cc5)CC4)nn3)c2c1 | 1.6 µg/mL (≈ 3.47 µM) | 1 µg/mL (≈ 2.17 µM) | 0.8 µg/mL (≈ 1.74 µM) | 1 µg/mL (≈ 2.17 µM) | 10 µg/mL (≈ 21.7 µM) | 0.4 µg/mL (≈ 0.869 µM) | 0.8 µg/mL (≈ 1.74 µM) | 0.8 µg/mL (≈ 1.74 µM) | 90%
CO[C@H]1/C=C/O[C@@]2(C)Oc3c(C)c(O)c4c(O)c(c(/C=N/N5CCN(C)CC5)c(O)c4c3C2=O)NC(=O)/C(C)=C\C=C\[C@H](C)[C@H](O)[C@@H](C)[C@@H](O)[C@@H](C)[C@H](OC(C)=O)[C@@H]1C [RIFAMPIN] | – | 0.5 µg/mL (≈ 0.608 µM) | – | 1.5 µg/mL (≈ 1.82 µM) | 1.5 µg/mL (≈ 1.82 µM) | – | – | – | 95%
COc1ccc2nc(C)cc(-n3cc(CN4CCN(C(=O)C5CC5)CC4)nn3)c2c1 | 0.4 µg/mL (≈ 0.984 µM) | 5 µg/mL (≈ 12.3 µM) | 0.4 µg/mL (≈ 0.984 µM) | 100 µg/mL (≈ 246 µM) | 100 µg/mL (≈ 246 µM) | 0.4 µg/mL (≈ 0.984 µM) | 0.8 µg/mL (≈ 1.97 µM) | 0.2 µg/mL (≈ 0.492 µM) | 90%
COc1ccc2nc(C)cc(-n3cc(CNS(=O)(=O)c4ccc(F)cc4)nn3)c2c1 | 0.8 µg/mL (≈ 1.87 µM) | 1 µg/mL (≈ 2.34 µM) | 3.12 µg/mL (≈ 7.3 µM) | 100 µg/mL (≈ 234 µM) | 100 µg/mL (≈ 234 µM) | 0.4 µg/mL (≈ 0.936 µM) | 0.4 µg/mL (≈ 0.936 µM) | 3.12 µg/mL (≈ 7.3 µM) | 85%
COc1ccc2nc(C)cc(-n3cc(CNC(=O)c4ccc(C(F)(F)F)cc4)nn3)c2c1 | 0.4 µg/mL (≈ 0.906 µM) | 0.625 µg/mL (≈ 1.42 µM) | 0.4 µg/mL (≈ 0.906 µM) | 10 µg/mL (≈ 22.7 µM) | 5 µg/mL (≈ 11.3 µM) | 0.2 µg/mL (≈ 0.453 µM) | 0.4 µg/mL (≈ 0.906 µM) | 0.2 µg/mL (≈ 0.453 µM) | 95%
COc1ccc2nc(C)cc(-n3cc(CN4CCN(C(=O)c5ccc(Cl)c(Cl)c5)CC4)nn3)c2c1 | 0.8 µg/mL (≈ 1.56 µM) | 5 µg/mL (≈ 9.78 µM) | 3.12 µg/mL (≈ 6.1 µM) | 100 µg/mL (≈ 196 µM) | 100 µg/mL (≈ 196 µM) | 0.8 µg/mL (≈ 1.56 µM) | 6.25 µg/mL (≈ 12.2 µM) | 0.8 µg/mL (≈ 1.56 µM) | 85%
COc1ccc2nc(C)cc(-n3cc(CNC(=O)C4CCC4)nn3)c2c1 | 0.8 µg/mL (≈ 2.28 µM) | 10 µg/mL (≈ 28.5 µM) | 1.6 µg/mL (≈ 4.55 µM) | 100 µg/mL (≈ 285 µM) | 100 µg/mL (≈ 285 µM) | 0.8 µg/mL (≈ 2.28 µM) | 1.6 µg/mL (≈ 4.55 µM) | 1.6 µg/mL (≈ 4.55 µM) | 85%
COc1ccc(C(=O)N2CCN(Cc3cn(-c4cc(C)nc5ccc(OC)cc45)nn3)CC2)cc1 | 3.12 µg/mL (≈ 6.6 µM) | 0.625 µg/mL (≈ 1.32 µM) | 0.4 µg/mL (≈ 0.846 µM) | 5 µg/mL (≈ 10.6 µM) | 10 µg/mL (≈ 21.2 µM) | 1.6 µg/mL (≈ 3.39 µM) | 0.8 µg/mL (≈ 1.69 µM) | 1.6 µg/mL (≈ 3.39 µM) | 90%
COc1ccc2nc(C)cc(-n3cc(CNS(=O)(=O)c4ccccc4)nn3)c2c1 | 6.25 µg/mL (≈ 15.3 µM) | 100 µg/mL (≈ 244 µM) | 6.25 µg/mL (≈ 15.3 µM) | 100 µg/mL (≈ 244 µM) | 100 µg/mL (≈ 244 µM) | 6.25 µg/mL (≈ 15.3 µM) | 12.5 µg/mL (≈ 30.5 µM) | 6.25 µg/mL (≈ 15.3 µM) | –
COc1ccc2nc(C)cc(-n3cc(CNS(=O)(=O)c4ccc(C)cc4)nn3)c2c1 | 6.25 µg/mL (≈ 14.8 µM) | 10 µg/mL (≈ 23.6 µM) | 6.25 µg/mL (≈ 14.8 µM) | 100 µg/mL (≈ 236 µM) | 100 µg/mL (≈ 236 µM) | 6.25 µg/mL (≈ 14.8 µM) | 3.12 µg/mL (≈ 7.37 µM) | 6.25 µg/mL (≈ 14.8 µM) | 85%
COc1ccc2nc(C)cc(-n3cc(CN4CCN(C(C)=O)CC4)nn3)c2c1 | 0.2 µg/mL (≈ 0.526 µM) | 0.625 µg/mL (≈ 1.64 µM) | 0.1 µg/mL (≈ 0.263 µM) | 10 µg/mL (≈ 26.3 µM) | 100 µg/mL (≈ 263 µM) | 0.2 µg/mL (≈ 0.526 µM) | 0.4 µg/mL (≈ 1.05 µM) | 0.1 µg/mL (≈ 0.263 µM) | 95%
CCc1ccc(S(=O)(=O)NCc2cn(-c3cc(C)nc4ccc(OC)cc34)nn2)cc1 | 12.5 µg/mL (≈ 28.6 µM) | 100 µg/mL (≈ 229 µM) | 6.25 µg/mL (≈ 14.3 µM) | 100 µg/mL (≈ 229 µM) | 100 µg/mL (≈ 229 µM) | 6.25 µg/mL (≈ 14.3 µM) | 6.25 µg/mL (≈ 14.3 µM) | 6.25 µg/mL (≈ 14.3 µM) | –
COc1ccc2nc(C)cc(-n3cc(CNC(=O)c4ccc(F)cc4)nn3)c2c1 | 0.2 µg/mL (≈ 0.511 µM) | 0.625 µg/mL (≈ 1.6 µM) | 0.2 µg/mL (≈ 0.511 µM) | 10 µg/mL (≈ 25.5 µM) | 100 µg/mL (≈ 255 µM) | 0.2 µg/mL (≈ 0.511 µM) | 0.8 µg/mL (≈ 2.04 µM) | 0.2 µg/mL (≈ 0.511 µM) | 90%
COc1ccc2nc(C)cc(-n3cc(CNC(=O)c4ccccc4Cl)nn3)c2c1 | 6.25 µg/mL (≈ 15.3 µM) | 10 µg/mL (≈ 24.5 µM) | 3.12 µg/mL (≈ 7.65 µM) | 100 µg/mL (≈ 245 µM) | 100 µg/mL (≈ 245 µM) | 3.12 µg/mL (≈ 7.65 µM) | 1.6 µg/mL (≈ 3.92 µM) | 3.12 µg/mL (≈ 7.65 µM) | 80%
NNC(=O)c1ccncc1 [ISONIAZID] | – | 0.7 µg/mL (≈ 5.1 µM) | – | 50 µg/mL (≈ 365 µM) | 12.5 µg/mL (≈ 91.1 µM) | – | – | – | 95%
O=C(O)c1cn(C2CC2)c2cc(N3CCNCC3)c(F)cc2c1=O [CIPROFLOXACIN] | 0.4 µg/mL (≈ 1.21 µM) | – | – | – | – | 0.4 µg/mL (≈ 1.21 µM) | 1 µg/mL (≈ 3.02 µM) | 0.05 µg/mL (≈ 0.151 µM) | –
COc1ccc2nc(C)cc(-n3cc(CNS(=O)(=O)c4ccc(Cl)c(Cl)c4)nn3)c2c1 | 12.5 µg/mL (≈ 26.1 µM) | 100 µg/mL (≈ 209 µM) | 12.5 µg/mL (≈ 26.1 µM) | 100 µg/mL (≈ 209 µM) | 100 µg/mL (≈ 209 µM) | 3.12 µg/mL (≈ 6.52 µM) | 1.6 µg/mL (≈ 3.34 µM) | 3.12 µg/mL (≈ 6.52 µM) | –
CCc1ccc(C(=O)N2CCN(Cc3cn(-c4cc(C)nc5ccc(OC)cc45)nn3)CC2)cc1 | 6.25 µg/mL (≈ 13.3 µM) | 100 µg/mL (≈ 213 µM) | 3.12 µg/mL (≈ 6.63 µM) | 100 µg/mL (≈ 213 µM) | 100 µg/mL (≈ 213 µM) | 6.25 µg/mL (≈ 13.3 µM) | 6.25 µg/mL (≈ 13.3 µM) | 3.12 µg/mL (≈ 6.63 µM) | –
COc1ccc2nc(C)cc(-n3cc(CNC(=O)c4ccc(C)cc4)nn3)c2c1 | 6.25 µg/mL (≈ 16.1 µM) | 100 µg/mL (≈ 258 µM) | 3.12 µg/mL (≈ 8.05 µM) | 100 µg/mL (≈ 258 µM) | 100 µg/mL (≈ 258 µM) | 0.8 µg/mL (≈ 2.06 µM) | 1.6 µg/mL (≈ 4.13 µM) | 3.12 µg/mL (≈ 8.05 µM) | –
COc1ccc2nc(C)cc(-n3cc(CN4CCN(C(=O)c5ccc(C)cc5)CC4)nn3)c2c1 | 12.5 µg/mL (≈ 27.4 µM) | 100 µg/mL (≈ 219 µM) | 6.25 µg/mL (≈ 13.7 µM) | 100 µg/mL (≈ 219 µM) | 100 µg/mL (≈ 219 µM) | 6.25 µg/mL (≈ 13.7 µM) | 6.25 µg/mL (≈ 13.7 µM) | 12.5 µg/mL (≈ 27.4 µM) | –
